In ChEMBL document CHEMBL5344467, “Improving Activity of New Arylurea Agents against Multidrug-Resistant and Biofilm-Producing Staphylococcus epidermidis” (ACS Med Chem Lett, 2024):
Values after ≈ are worked out from the molar mass of the structure shown. Active and inactive are the calls of the source. No cut-off for these calls is given here.

Assays:
Cell membrane [1] = test: Induction of cell membrane permeability Staphylococcus epidermidis clinical isolate 23 assessed as depolarized cells at 0.4 ug/ml by Texas Red-H/FITC-H staining based flow cytometry (reference value: 2.7%); type: subcellular; conditions: dose 0.4 µg/ml
Summary of the method: (§1)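 Membrane potential read by flow cytometry. Bacteria were stained with DiOC2, then exposed to the agent; red fluorescence marks polarized cells and green marks depolarized cells. CCCP served as the positive control and daptomycin as the depolarizing reference at 0.4 μg/mL. Test concentrations were 0.8, 1.6 and 3.125 μg/mL, with a 15 min exposure.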

Cell membrane [2] = test: Induction of cell membrane permeability Staphylococcus epidermidis clinical isolate 23 assessed as residual polarized cells at 0.4 ug/ml by Texas Red-H/FITC-H staining based flow cytometry (reference value: 69.6%); type: subcellular; conditions: dose 0.4 µg/ml; summary of the method: as §1
Cell membrane [3] = test: Induction of cell membrane permeability Staphylococcus epidermidis clinical isolate 23 assessed as residual polarized cells by Texas Red-H/FITC-H staining based flow cytometry (reference value: 69.6%); type: subcellular; summary of the method: as §1
Cell membrane [4] = test: Induction of cell membrane permeability Staphylococcus epidermidis clinical isolate 23 assessed as depolarized cells by Texas Red-H/FITC-H staining based flow cytometry (reference value: 2.7%); type: subcellular; summary of the method: as §1
[5] = Selectivity index, ratio of IC50 for rat H9c2 cells to IC50 for human BJ cells; type: toxicity; conditions: H9c2 cells and BJ cells, read-out: Ratio IC50
[6] = tested on: Staphylococcus epidermidis; test: Antibiofilm activity against Staphylococcus epidermidis clinical isolates assessed as eradication of existing biofilms measured after 24 hrs by confocal laser scanning microscopy analysis; type: functional
[7] = Selectivity index, ratio of IC50 for cytotoxicity against human BJ cells to MIC for antibacterial activity against multidrug resistant Staphylococcus epidermidis clinical isolates; type: toxicity, cell-based; conditions: read-out: Selectivity Index
Summary of the method: (§2)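 SI is IC50 divided by the mean MIC across clinical multidrug-resistant S. epidermidis isolates (81 strains). IC50 came from an MTT assay after 24 h treatment of H9c2 cardiomyocytes or BJ skin fibroblasts, n = 3. MIC was measured by broth microdilution.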

[8] = Selectivity index, ratio of IC50 for cytotoxicity against rat H9c2 cells to MIC for antibacterial activity against multidrug resistant Staphylococcus epidermidis clinical isolates; type: toxicity, cell-based; conditions: read-out: Selectivity Index; summary of the method: as §2
[9] = tested on: Staphylococcus epidermidis; test: Antibiofilm activity against Staphylococcus epidermidis clinical isolates assessed as inhibition of biofilm formation measured after 24 hrs by confocal laser scanning microscopy analysis; type: functional
Escherichia coli = test: Antibacterial activity against Escherichia coli ATCC 25922 assessed as inhibition of bacterial growth by broth microdilution method; type: functional
Pseudomonas aeruginosa = test: Antibacterial activity against Pseudomonas aeruginosa ATCC 27853 assessed as inhibition of bacterial growth by broth microdilution method; type: functional
Acinetobacter baumannii = test: Antibacterial activity against Acinetobacter baumannii ATCC 19606 assessed as inhibition of bacterial growth by broth microdilution method; type: functional
[10] = tested on: Staphylococcus epidermidis; test: Antibacterial activity against multidrug-resistant and biofilm producer Staphylococcus epidermidis ATCC 35984 assessed as inhibition of bacterial growth by broth microdilution method; type: functional
Summary of the method: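 Preliminary MIC screen by broth microdilution against three reference strains (methicillin-susceptible, multidrug-resistant/biofilm-producing S. epidermidis, and biofilm-producing S. aureus); MIC reported in μg/mL.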

Cell membrane [11] = test: Induction of cell membrane permeability Staphylococcus epidermidis clinical isolate 23 assessed as residual polarized cells at 1.6 ug/ml by Texas Red-H/FITC-H staining based flow cytometry (reference value: 69.6%); type: subcellular; conditions: dose 1.6 µg/ml
Summary of the method: (§3)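 Cells stained with DiOC2, then exposed to test agent (0.8, 1.6, 3.125 μg/mL tested); CCCP positive control, daptomycin 0.4 μg/mL reference depolarizer, DiOC2-only negative control. Membrane potential read by flow cytometry as red (polarized) versus green (depolarized) cell populations; depolarization assessed within 15 min.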

Cell membrane [12] = test: Induction of cell membrane permeability Staphylococcus epidermidis clinical isolate 23 assessed as depolarized cells at 1.6 ug/ml by Texas Red-H/FITC-H staining based flow cytometry (reference value: 2.7%); type: subcellular; conditions: dose 1.6 µg/ml; summary of the method: as §3
Cell membrane [13] = test: Induction of cell membrane permeability Staphylococcus epidermidis clinical isolate 23 assessed as depolarized cells at 3.125 ug/ml by Texas Red-H/FITC-H staining based flow cytometry (reference value: 2.7%); type: subcellular; conditions: dose 3.125 µg/ml
Summary of the method: (§4)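 Clinical S. epidermidis no. 23 cells were first stained with DiOC2, then treated with compound. Membrane potential was read by flow cytometry within 15 min: red marks polarized cells, green marks depolarized cells. Controls were DiOC2-only cells (negative), CCCP (positive), and daptomycin at 0.4 μg/mL as a depolarizing reference.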

[14] = tested on: Staphylococcus epidermidis; test: Antibiofilm activity against Staphylococcus epidermidis clinical isolate 25 assessed as inhibition of biofilm formation measured after 24 hrs by confocal laser scanning microscopy analysis; type: functional
Summary of the method: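 Clinical S. epidermidis strain no. 25 biofilm exposed to compound for 24 h, stained with FilmTracer SYPRO Ruby biofilm matrix stain, and imaged by confocal microscopy. Untreated compact biofilm served as control.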

Cell membrane [15] = test: Induction of cell membrane permeability Staphylococcus epidermidis clinical isolate 23 assessed as depolarized cells at 0.8 ug/ml by Texas Red-H/FITC-H staining based flow cytometry (reference value: 2.7%); type: subcellular; conditions: dose 0.8 µg/ml; summary of the method: as §4
Cell membrane [16] = test: Induction of cell membrane permeability Staphylococcus epidermidis clinical isolate 23 assessed as residual polarized cells at 0.8 ug/ml by Texas Red-H/FITC-H staining based flow cytometry (reference value: 69.6%); type: subcellular; conditions: dose 0.8 µg/ml; summary of the method: as §4
[17] = tested on: Staphylococcus epidermidis; test: Bacteriostatic activity Staphylococcus epidermidis clinical isolate 44 at 0.4 to 25 ug/ml measured upto 1000 mins by broth microdilution method; type: functional, organism-based; conditions: dose 0.4-25 µg/ml

SMILES: CCCCCCCCCC(=O)N[C@@H](Cc1c[nH]c2ccccc12)C(=O)N[C@H](CC(N)=O)C(=O)N[C@@H](CC(=O)O)C(=O)N[C@@H]1C(=O)NCC(=O)N[C@@H](CCCN)C(=O)N[C@@H](CC(=O)O)C(=O)N[C@H](C)C(=O)N[C@@H](CC(=O)O)C(=O)NCC(=O)N[C@H](CO)C(=O)N[C@@H]([C@H](C)CC(=O)O)C(=O)N[C@@H](CC(=O)c2ccccc2N)C(=O)O[C@@H]1C
- Activity (Cell membrane [1]): 7.2%
- Activity (Cell membrane [2]): 1.3%

SMILES: N#CC(C#N)=NNc1cccc(Cl)c1
- Activity (Cell membrane [3]): 0.1%
- Activity (Cell membrane [4]): 73.4%

SMILES: O=S(=O)(NC1CCN(CCC(Oc2ccc(C(F)(F)F)cc2)c2ccccc2)CC1)c1cccc(Cl)c1 (racemic)
- selectivity ratio [5]: 2
- MBEC90 [6]: >=125 ug ml-1
- selectivity ratio [7]: 0.4
- selectivity ratio [8]: 0.7
- MBIC90 [9]: >=125 ug ml-1

SMILES: O=S(=O)(NC1CCN(CCC(Oc2ccc(C(F)(F)F)cc2)c2cccs2)CC1)c1cccc(Cl)c1 (racemic)
- selectivity ratio [5]: 2
- MBEC90 [6]: >=125 ug ml-1
- selectivity ratio [7]: 1
- selectivity ratio [8]: 2.8
- MBIC90 [9]: >=125 ug ml-1

SMILES: O=S(=O)(NC1CCN(CCC(Oc2cccc(C(F)(F)F)c2)c2ccccc2)CC1)c1cccc(Cl)c1 (racemic)
- MIC (Escherichia coli): ≥ 25 µg/mL
- MIC (Pseudomonas aeruginosa): ≥ 25 µg/mL
- MIC (Acinetobacter baumannii): ≥ 25 µg/mL

SMILES: O=S(=O)(NC1CCN(CCC(Oc2ccc(C(F)(F)F)cc2)c2cccs2)CC1)c1cccc(C(F)(F)F)c1 (racemic)
- MIC [10]: 0.2 µg/mL (≈ 0.337 µM)

SMILES: O=C(Nc1cccc(Cl)c1)NC1CCN(CCC(Oc2ccc(C(F)(F)F)cc2)c2cccs2)CC1 (racemic)
- Activity (Cell membrane [11]): 1.9%
- Activity (Cell membrane [12]): 72.4%
- selectivity ratio [5]: 2
- MIC (Escherichia coli): > 50 µg/mL
- Activity (Cell membrane [13]): 55.2%
- MBIC [14]: 7.8 µg/mL
- MBEC90 [6]: 31.25 µg/mL
- selectivity ratio [7]: 7.5
- Activity (Cell membrane [15]): 34.7%
- selectivity ratio [8]: 15.3
- Activity (Cell membrane [16]): 43.5%
- MIC (Pseudomonas aeruginosa): > 50 µg/mL
- Activity [17]: Active
- MBIC90 [9]: 31.25 µg/mL
- MIC (Acinetobacter baumannii): > 50 µg/mL

SMILES: O=S(=O)(NC1CCN(CCC(Oc2ccc(C(F)(F)F)cc2)c2cccs2)CC1)c1cccc(Br)c1 (racemic)
- MIC [10]: 0.4 µg/mL (≈ 0.663 µM)

SMILES: CC(=O)NC[C@H]1CN(c2ccc(N3CCOCC3)c(F)c2)C(=O)O1 [LINEZOLID]
- MBEC90 [6]: 50 µg/mL
- selectivity ratio [8]: 7.3
- Activity [17]: Active
- MBIC90 [9]: 50 µg/mL
